# Screens from PubChem.
# EBV gp42 block: Epstein-Barr virus gp42 inhibitors, primary screen, biochemical, uHTS, fluorescence polarization; AID 1085, 2008; Fluorescence polarization binding assay, mP read-out; Glycoprotein 42 (Epstein-Barr virus (strain AG876)), Q1HVG2; inhibition, % (tested at 21.74 µM); 220,000 tested, 0.42% active
# 14-3-3 Bad inh: inhibitors of 14-3-3 zeta/Bad binding, primary screen, biochemical, TR-FRET, bovine 14-3-3 zeta | 14-3-3 protein zeta/delta (Bos taurus), P63103 | TR-FRET 14-3-3zeta/Dy647-pBad peptide displacement, 1 h | inhibition, % at 21.7 µM | 220,000 tested, 0.71% active | AID 781, 2007;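 active = inhibition above about 70%, limit read from the data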;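 note: 0% = full 14-3-3 plus peptide FRET controls and 100% = background without 14-3-3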
# RBBP9 inh: human RBBP9 inhibitors, primary screen, biochemical, fluorescence polarization, FP-Rh probe, HTS; Serine hydrolase RBBP9 (Homo sapiens), O75884; recombinant RBBP9; inhibition, % at 7.94 µM; 220,000 tested, 0.2% active;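 active = inhibition above the campaign mean of all tested compounds plus 3 SD, cut at about 14% in these data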;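 note: plate controls were DMSO wells with RBBP9 for no effect and wells lacking RBBP9 protein for full effect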
#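 Measured by: FP readout at 525/598 nm; material: recombinant human RBBP9; also added: Serine-hydrolase probe FP-Rh, 375 nM pre-mixing; medium: Tris buffer pH 8.0, NaCl, Pluronic; replication: one well per compound; doses: one concentration, 7.94 µM nominal, 0.794% DMSO; timing: preincubation 30 min plus labeling 45 min at 25 °C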
# eIF4E 4G PPI: eIF4E–eIF4G protein interaction inhibitors, primary screen, biochemical, uHTS, TR-FRET, eIF4GI fragment | TR-FRET eIF4E-eIF4GI(517-606) binding, 2 h | 220,000 tested, 0.37% active | inhibition, % at 21.7 µM;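 active = inhibition above about 30%, limit read from the data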;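 note: 0% = full FRET control wells and 100% = background wells lacking eIF4GI fragment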
# PKD1 inh: inhibitors of human PKD1 kinase, biochemical, fluorescence polarization | AID 797, 2007 | Serine/threonine-protein kinase D1 (Homo sapiens), Q15139 | inhibition, % (concentration not given with the values) | PKD1 kinase fluorescence polarization assay | 200,000 tested, 0.056% active
# Target sequence (Q15139 whole entry, looked up): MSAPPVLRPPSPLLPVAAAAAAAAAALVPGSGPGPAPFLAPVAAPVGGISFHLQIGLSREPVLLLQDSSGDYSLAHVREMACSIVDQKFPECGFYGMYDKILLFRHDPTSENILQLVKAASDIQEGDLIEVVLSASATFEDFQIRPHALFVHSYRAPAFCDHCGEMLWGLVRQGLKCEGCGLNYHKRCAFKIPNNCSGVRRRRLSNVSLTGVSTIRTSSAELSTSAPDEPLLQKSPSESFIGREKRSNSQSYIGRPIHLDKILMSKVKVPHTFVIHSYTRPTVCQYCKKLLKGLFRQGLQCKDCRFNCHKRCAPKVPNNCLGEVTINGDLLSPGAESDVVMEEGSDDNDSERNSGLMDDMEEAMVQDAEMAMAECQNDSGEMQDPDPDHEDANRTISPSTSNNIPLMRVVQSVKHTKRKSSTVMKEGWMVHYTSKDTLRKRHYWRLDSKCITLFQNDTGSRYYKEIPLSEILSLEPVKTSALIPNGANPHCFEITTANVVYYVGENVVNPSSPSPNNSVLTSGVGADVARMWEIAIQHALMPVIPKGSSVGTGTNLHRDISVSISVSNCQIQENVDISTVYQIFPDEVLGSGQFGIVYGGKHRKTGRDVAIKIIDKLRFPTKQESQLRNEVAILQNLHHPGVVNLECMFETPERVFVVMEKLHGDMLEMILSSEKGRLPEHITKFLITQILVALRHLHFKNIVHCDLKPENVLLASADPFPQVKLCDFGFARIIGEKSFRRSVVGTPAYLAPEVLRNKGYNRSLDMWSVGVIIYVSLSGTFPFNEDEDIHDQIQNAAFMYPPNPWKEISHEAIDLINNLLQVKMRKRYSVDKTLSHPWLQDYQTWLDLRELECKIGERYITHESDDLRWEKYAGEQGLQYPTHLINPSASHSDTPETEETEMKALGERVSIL
# * marks the source's active call; other numbers are inactive results; x = not tested or not shown; [ ] = remark or other dose. Most compounds without a hit are left out; they make up all but 1.6% or so of the library. Cut-off read from the data, not from the text of the source, unless noted: active = inhibition above about 50%; inactive = the rest.
SMILES,EBV gp42 block,14-3-3 Bad inh,RBBP9 inh,eIF4E 4G PPI,PKD1 inh
CCOC(=O)c1cc(-c2ccc(N3CCOCC3)cc2)nn1-c1ccccc1,-12,-9,2,-3,3
CCC(C)n1c(SCc2ccc([N+](=O)[O-])cc2)nc2ccsc2c1=O (stereo unspecified),3,-7,-2,9,7
C=CCNc1nc(-c2ccc(O)c(C(N)=O)c2)cs1,-28,76*,8,11,6
Cc1ccc(N=Cc2cc(Cc3ccccc3Cl)cc([N+](=O)[O-])c2O)c(O)c1,-2,37,-5,10,-2
O=C(O)c1cc(NC(=O)c2ccccc2[N+](=O)[O-])ccc1O,-21,-1,-12,1,-1
CCOC(=O)c1cc(-c2ccccc2)sc1NC(=O)COC(=O)c1cccc(S(N)(=O)=O)c1,-5,73*,0,-36,2
CCN(CC)c1ccc(/C=N/NC(=O)Nc2nonc2N)cc1,-6,-5,-1,5,13
COCCCn1cnnc1SCc1nc2sc(C(C)=O)c(C)c2c(=O)[nH]1,-4,36,-5,-4,x
COc1ccc(C(=O)COc2ccc(C)cc2NC(C)=O)cc1,-9,-1,-10,4,x
CCCN(Cc1cc(=O)[nH]c2ccccc12)C(=O)CC,0,76*,2,5,x
NC(=O)COC(=O)c1cccc(NS(=O)(=O)/C=C/c2ccccc2)c1,-34,2,-9,12,-3
Cc1ccc(-c2nc(CS(=O)CC(=O)NCCC(C)C)c(C)o2)cc1 (stereo unspecified),-3,22,-4,1,-4
CC1CCN(C2(O)C(=O)Nc3ccc(Br)cc32)CC1 (stereo unspecified),-5,83*,-8,5,4
CCCCn1nnnc1NCc1ccc(N(CC)CC)cc1,-21,-6,-5,0,1
O=C(O)c1cc(CN2CCOCC2)oc1-c1ccccc1,-16,76*,10,1,-2
CN(C)c1ccc(/C=C2\CCC/C(=C\c3ccccc3)C2=O)cc1,119*,2,-1,-3,-6
COc1ccc(NC(=O)CSc2nc(NS(=O)(=O)c3ccccc3)cc(=O)[nH]2)cc1,-11,75*,3,4,4
COc1ccc(CCNc2nc(C)nc3c2oc2ccccc23)cc1OC,-5,75*,-9,0,2
Cc1nc(NCc2ccccn2)c2ccccc2n1,-26,70*,7,26,8
Cc1cc(C(=O)N/N=C/C(Cl)=C/c2ccccc2)c(C)o1,-9,-3,-12,-4,x
COc1cccc(Cn2cc(N)cn2)c1,0,-7,14,-4,-4
c1csc(CNCCCN2CCOCC2)c1,7,8,-10,2,-4
CC(Cc1ccccc1)C(=O)NCc1ccncc1 (stereo unspecified),-16,-5,-5,0,-4
COCCNC(=O)c1cc(C(=O)CC(C)C)c[nH]1,10,-2,-14,2,3
O=C(Nc1ccc2c(c1)OCCO2)c1c(F)cccc1F,-19,2,-6,0,-7
SMILES,EBV gp42 block,14-3-3 Bad inh,RBBP9 inh,eIF4E 4G PPI,PKD1 inh
O=C(NCC1COc2ccccc2O1)C1CCN(S(=O)(=O)c2cccc3nsnc23)CC1 (stereo unspecified),-32,85*,-7,9,-16
Cc1ccnc(NS(=O)(=O)c2ccc(C(C)(C)C)cc2)c1,0,-7,-8,0,-4
CC(CCc1ccccc1)NCc1ccncc1 (stereo unspecified),-11,90*,0,0,6
CCOc1ncccc1C(=O)N1CCN(c2cccc(C)c2C)CC1,-2,88*,-4,2,-1
COCCNc1nnc(SC(C)C(=O)Nc2ccc(-c3nc4ccc(C)cc4s3)cc2)s1 (stereo unspecified),-28,0,-12,-1,-8
CCN(CC)c1ccc(/C=c2/sc3nnc(-c4ccccc4C)n3c2=O)cc1,172*,-38,1,-64,15
COc1cc(C2c3c(n[nH]c3C)C(=O)N2c2ccc(C)cc2)ccc1O (stereo unspecified),-8,-3,-5,-2,-9
COc1cccc(CN2C(=O)c3cccc(N)c3C2=O)c1,59*,-15,-5,13,-2
COc1cccc(C(C(=O)NC2CCCC2)N(CC2CCCO2)C(=O)Cc2cccs2)c1 (stereo unspecified),2,-2,8,-1,-9
COc1ccccc1OCCCCN1CCN(c2ccccc2OC)CC1,-20,81*,-9,5,2
O=C1c2ccccc2C(=O)N1/N=C/c1ccc(O)c(O)c1,-8,-5,-9,7,4
O=C1/C(=C/c2cccs2)Sc2ccccc21,-8,-9,-9,-4,-8
Cc1ccn(C(=O)c2ccc(NC(=O)C3CCCCC3)cc2)n1,181*,-8,-5,3,-17
O=C(COC(=O)CCSc1ccccc1)NCc1ccc(F)cc1,-15,-12,-5,-3,-2
COc1ccc(OCC(=O)N2CC3(C)CC2CC(C)(C)C3)cc1 (stereo unspecified),-6,-2,5,36*,-7
COc1cc(N=c2ssnc2Cl)cc(OC)c1,-17,48,-5,63*,2
COc1ccc(C(=O)N2N=C3CC(C)(C)OCC3C2c2ccccc2)cc1 (stereo unspecified),-9,-2,1,2,-8
CN1C2CCC1/C(=C\c1ccccc1)C(=O)/C2=C\c1ccccc1,-4,6,-5,0,4
Cc1ccc(C(=O)NC2(C(F)(F)F)N=C3SCCN3C2=O)cc1 (stereo unspecified),-17,74*,5,10,0
COC(=O)c1cc(NC(=O)c2ccccc2)c(=O)oc1/C=C/Nc1ccc(Oc2ccccc2)cc1,186*,-9,-7,-2,-9
Cc1nn(-c2ccccc2)c(N2CCCC2)c1/C=C1\N=C(c2ccc(F)cc2)OC1=O,82*,-7,-10,-2,-15
c1ccc(OCc2nnc3sc(-c4cccs4)nn23)cc1,-18,20,-5,27,5
Cc1nc(N2CCN(C)CC2)[nH]c(=O)c1Cc1cccc2ccccc12,-22,2,-3,7,-10
CCN(CC)c1nc2ccccc2nc1C(C#N)C(=O)NCCc1ccccc1 (stereo unspecified),78*,-1,4,-3,-2
Cc1ccn2c(CN(C)CCn3nc(C)cc3C)c(C(=O)N3CCCCCC3)nc2c1,1,-5,-10,0,-2
O=C1CCNc2c(Cl)cccc21,13,-15,-5,-2,x
